Results on one molecule are retold here after ChEMBL document CHEMBL5236592, “Induction of Ferroptosis in Glioblastoma and Ovarian Cancers by a New Pyrrole Tubulin Assembly Inhibitor” (J Med Chem, 2022).

In data set [1] the test system is Mus musculus. Put plainly: Upregulation of Cpx mRNA expression in tumor of BALB/C nu/nu mouse xenografted with human SK-OV-3 cells at 25 mg/kg, ip administered every 2 days for 40 days by qPCR analysis. The format is functional, organism-based. The following applies: time 40.0 day. A digest of the protocol: (§1)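 Female BALB/c nu/nu mice bearing sc U-87 MG or SKOV-3 xenografts were dosed ip at 25 mg/kg (100 μL) every 2 days, or given saline, and tumors were taken at day 40. RNA was extracted from about 20 mg of tissue. qPCR ran 40 cycles (95 °C 15 min; 94 °C 20 s; 60 °C 34 s) on a 69-gene panel. Fold change was by 2^–ΔΔCt, with ≥1.5 counted as increased.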

For data set [2], the system named is Mus musculus. Briefly: Upregulation of Acsf2 mRNA expression in tumor of BALB/C nu/nu mouse xenografted with human U-87 MG cells at 25 mg/kg, ip administered every 2 days for 40 days by qPCR analysis. The format is functional, organism-based. As to conditions: time 40.0 day. A digest of the protocol: as §1
On the technique in general: In xenograft studies the graft and the host belong to different species.

Data set [3] deals with Mus musculus. Put plainly: Upregulation of Rpl8 mRNA expression in tumor of BALB/C nu/nu mouse xenografted with human SK-OV-3 cells at 25 mg/kg, ip administered every 2 days for 40 days by qPCR analysis. The format is functional, organism-based. As to conditions: time 40.0 day. A digest of the protocol:
(§2)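 Female BALB/c nu/nu mice, 10 weeks old, 4 per group. Inoculated s.c. with 1 × 10^8 cells/mL of log-phase U-87 MG or SKOV-3 cells. Dosed i.p. with 100 μL at 25 mg/kg every 2 days; controls got 100 μL saline. Tumors harvested on day 40. RNA extracted from about 20 mg of tissue. qPCR panel of 69 genes, 40 cycles (94 °C 20 s, 60 °C 34 s). Analysed by 2–ΔΔCt; fold ≥1.5 taken as increased.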

Data set [4] deals with Mus musculus. Briefly: Upregulation of Chac1 mRNA expression in tumor of BALB/C nu/nu mouse xenografted with human SK-OV-3 cells at 25 mg/kg, ip administered every 2 days for 40 days by qPCR analysis. The format is functional, organism-based. The following applies: time 40.0 day. A digest of the protocol:
as §1

The subject of data set [5] is Mus musculus. Briefly: Upregulation of Lpcat3 mRNA expression in tumor of BALB/C nu/nu mouse xenografted with human U-87 MG cells at 25 mg/kg, ip administered every 2 days for 40 days by qPCR analysis. As to conditions: time 40.0 day. The format is functional, organism-based. A digest of the protocol: as §2
Data set [6] concerns Mus musculus. Briefly: Upregulation of Nf22l2 mRNA expression in tumor of BALB/C nu/nu mouse xenografted with human SK-OV-3 cells at 25 mg/kg, ip administered every 2 days for 40 days by qPCR analysis. The format is functional, organism-based. As to conditions: time 40.0 day. A digest of the protocol:
as §2

Data set [7] deals with U-87MG ATCC. Put plainly: Induction of ferroptosis-mediated antitumor activity against human U-87 MG cells xenografted in BALB/C nu/nu mouse assessed as reduction in total glutathione level in tumor at 25 mg/kg, ip administered every 2 days for 40 days by biochemical analysis. The format is functional, organism-based. The following applies: time 40.0 day. In a few lines: (§3)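 U-87 MG or SKOV-3 sc xenografts (1 × 10^8 cells/mL) in female BALB/c nu/nu mice, 4 per group. Given 25 mg/kg ip in 100 μL every 2 days, or saline. Tumors harvested on day 40 and assayed for LPO, MDA, lactic acid, total glutathione (GSH + GSSG), ATP and Fe2+.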

The subject of data set [8] is Mus musculus. Put plainly: Upregulation of Nrf2 mRNA expression in tumor of BALB/C nu/nu mouse xenografted with human U-87 MG cells at 25 mg/kg, ip administered every 2 days for 40 days by qPCR analysis. The format is functional, organism-based. The following applies: time 40.0 day. A digest of the protocol:
as §2

The test system of data set [9] is Mus musculus. Put plainly: Upregulation of Gpx4 mRNA expression in tumor of BALB/C nu/nu mouse xenografted with human U-87 MG cells at 25 mg/kg, ip administered every 2 days for 40 days by qPCR analysis. As to conditions: time 40.0 day. The format is functional, organism-based. A digest of the protocol: as §2
The subject of data set [10] is Mus musculus. Put plainly: Upregulation of Hspb5 mRNA expression in tumor of BALB/C nu/nu mouse xenografted with human SK-OV-3 cells at 25 mg/kg, ip administered every 2 days for 40 days by qPCR analysis. The format is functional, organism-based. The following applies: time 40.0 day. A digest of the protocol:
as §2

In data set [11] the test system is Mus musculus. Briefly: Upregulation of Gpx4 mRNA expression in tumor of BALB/C nu/nu mouse xenografted with human SK-OV-3 cells at 25 mg/kg, ip administered every 2 days for 40 days by qPCR analysis. The format is functional, organism-based. As to conditions: time 40.0 day. In a few lines: as §2
Data set [12] can be described thus: Selectivity index, ratio of IC50 for cytotoxicity against human U-87 MG cells to IC50 for cytotoxicity against human OVCAR-3 cells. The format is toxicity, cell-based. The following applies: U-87 MG cells versus OVCAR-3 cells, read-out: Ratio IC50.
Data set [13] relates to U-87MG ATCC. Briefly: Antitumor activity against human U-87 MG cells xenografted in BALB/C nu/nu mouse assessed as reduction in CD31 expression in tumor at 25 mg/kg, ip administered every 2 days for 40 days by immunofluoresence staining based assay. The format is functional, organism-based. The following applies: time 40.0 day. A digest of the protocol:
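Female BALB/c nu/nu mice, 10 weeks old, 4 per group. Received subcutaneous U-87 MG or SKOV-3 cells (1 × 10^8 cells/mL, harvested in log phase). Dosed ip with 100 μL at 25 mg/kg every 2 days; controls got 100 μL saline on the same schedule. Sacrificed at 40 days; tumors weighed, volume = ab²/2. Tumor sections (6 μm, paraffin) stained by immunofluorescence for Ki67 or CD31 with Alexa Fluor 488 secondary.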

For data set [14], the system named is U-87MG ATCC. Put plainly: Induction of ferroptosis-mediated antitumor activity against human U-87 MG cells xenografted in BALB/C nu/nu mouse assessed as increase in lactic acid level in tumor at 25 mg/kg, ip administered every 2 days for 40 days by biochemical analysis. The format is functional, organism-based. As to conditions: time 40.0 day. In a few lines:
as §3

In data set [15] the test system is Mus musculus. Briefly: Upregulation of Akr1c1 mRNA expression in tumor of BALB/C nu/nu mouse xenografted with human U-87 MG cells at 25 mg/kg, ip administered every 2 days for 40 days by qPCR analysis. The format is functional, organism-based. As to conditions: time 40.0 day. In a few lines: as §1
Data set [16] relates to Mus musculus. Briefly: Upregulation of Dpp4 mRNA expression in tumor of BALB/C nu/nu mouse xenografted with human SK-OV-3 cells at 25 mg/kg, ip administered every 2 days for 40 days by qPCR analysis. The format is functional, organism-based. As to conditions: time 40.0 day. In a few lines: as §1
In data set [17] the test system is Mus musculus. Put plainly: Upregulation of PPIF mRNA expression in tumor of BALB/C nu/nu mouse xenografted with human U-87 MG cells at 25 mg/kg, ip administered every 2 days for 40 days by qPCR analysis. The format is functional, organism-based. The following applies: time 40.0 day. In a few lines: as §2
Data set [18] concerns Mus musculus. Put plainly: Upregulation of Sqs mRNA expression in tumor of BALB/C nu/nu mouse xenografted with human SK-OV-3 cells at 25 mg/kg, ip administered every 2 days for 40 days by qPCR analysis. The following applies: time 40.0 day. The format is functional, organism-based. In a few lines:
as §2

For another data set, the system named is T-cell line. Put plainly: Cytotoxicity against human primary T-lymphocytes assessed as reduction in cell viability at 1 to 2.5 uM incubated for 48 to 72 hrs by Annexin V- APC/PI staining based flow cytometry analysis. The format is toxicity. The following applies: dose lower 1 µM, time lower 48 hrs, dose upper 2.5 µM, time upper 72 hrs. A digest of the protocol: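 T lymphocytes negatively selected from healthy-donor PBMCs isolated by density gradient. Cultured at 1.5 × 10^6/mL with 0.1, 1.0 or 2.5 μM compound, DMSO vehicle or untreated, for 48 or 72 h. Stained with annexin V-APC and propidium iodide; early and late apoptotic fractions counted by flow cytometry.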

The test system of the next data set is SK-OV-3. Put plainly: Induction of ferroptosis-mediated antitumor activity against human SK-OV-3 cells xenografted in BALB/C nu/nu mouse assessed as increase in lactic acid level in tumor at 25 mg/kg, ip administered every 2 days for 40 days by biochemical analysis. The format is functional, organism-based. As to conditions: time 40.0 day. In a few lines:
as §3

Calls of active or inactive are those of the source. The calls are words filed in the database; no cut-off is given here.

Turning to `COc1cc(C(=O)c2cn(-c3ncccn3)cc2-c2ccco2)cc(OC)c1OC`, the result with Mus musculus [1], in the data set with Mus musculus [2], in the data set with Mus musculus [3], with Mus musculus [4], in the data set with Mus musculus [5] and in the data set with Mus musculus [6] was Active. Besides, the outcome in the data set on U-87MG ATCC [7], in the data set on Mus musculus [8], in the data set on Mus musculus [9], in the data set with Mus musculus [10], in the data set on Mus musculus [11] and with U-87MG ATCC [13] was Active. The outcome in the data set on U-87MG ATCC [14], with Mus musculus [15], with Mus musculus [16], in the data set on Mus musculus [17], in the data set with Mus musculus [18] and in the data set on SK-OV-3 was Active. Also, the selectivity ratio in data set [12] is 3.5. The Activity result in the data set with T-cell line is given as “Toxic”.
